# Source: PubChem (several laboratories)
# cardiac RTF act = cardiac RTF calcium sensitivity activators, primary screen, biochemical, IANBD-TnC fluorescence, EC20 calcium; Troponin I, cardiac muscle (Homo sapiens) + Troponin T, cardiac muscle (Homo sapiens) + …; AID 493008, 2010; hit rate 0.24% among 340,000; IANBD-labeled TnC RTF fluorescence at EC20 calcium; 0% EC20 calcium, 100% full calcium; activation, % at 7.2 µM;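 active means activation above the mean over all tested compounds plus 3 SD, cut at about 30% in these data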;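 further: rise in fluorescence read as greater calcium sensitivity of cardiac thin filaments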
# CRFR2-BP ag = agonists of CRF-BP/CRF-R2 complex, primary screen, cell-based, HEK293, calcium dye fluorescence, uHTS. CRF-binding protein / CRF receptor 2 complex (human). calcium dye fluorescence (FLIPR); percent of saturating CRF peptide response. activation, % at 13.2 µM. hit rate 0.46% among 350,000. AID 588473, 2011;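 active means activation of at least 50%, plus an integration ratio under a set limit after plate pattern correction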;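 further: plate controls were neutral control wells without compound for no effect and CRF at EC100 for full effect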
# Cardiac RTF inh = cardiac RTF calcium sensitivity inhibitors, primary screen, biochemical, IANBD-TnC fluorescence, EC70 calcium; inhibition, % at 7.15 µM; IANBD-labeled cardiac RTF, Ca2+ fluorescence; AID 493244, 2011; hit rate 0.12% among 340,000; Troponin I, cardiac muscle (Homo sapiens) + Troponin T, cardiac muscle (Homo sapiens) + …;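 active means inhibition above the mean inhibition of all tested compounds plus 3 SD, cut at about 17% in these data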;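 further: assay run at fixed EC70 calcium of 1.6 mM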
# Tn7 DDE FP = inhibitors of Tn7 peptide binding to fibrin DD(E), primary screen, biochemical, fluorescence polarization, human fibrin, Tn7 probe; hit rate 0.13% among 370,000; inhibition, % at 8.3 µM; FP displacement of FITC-Tn7 peptide from fibrin DD(E); 0% = median of compound wells per plate;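 active means inhibition above the mean of compounds falling within the control limits plus 3 SD of them, cut at about 14% in these data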;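 further: 0% = plate median of compound wells and 100% = 10 µM Aha-Tn7 peptide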
# Target sequence (P02675 whole entry, looked up): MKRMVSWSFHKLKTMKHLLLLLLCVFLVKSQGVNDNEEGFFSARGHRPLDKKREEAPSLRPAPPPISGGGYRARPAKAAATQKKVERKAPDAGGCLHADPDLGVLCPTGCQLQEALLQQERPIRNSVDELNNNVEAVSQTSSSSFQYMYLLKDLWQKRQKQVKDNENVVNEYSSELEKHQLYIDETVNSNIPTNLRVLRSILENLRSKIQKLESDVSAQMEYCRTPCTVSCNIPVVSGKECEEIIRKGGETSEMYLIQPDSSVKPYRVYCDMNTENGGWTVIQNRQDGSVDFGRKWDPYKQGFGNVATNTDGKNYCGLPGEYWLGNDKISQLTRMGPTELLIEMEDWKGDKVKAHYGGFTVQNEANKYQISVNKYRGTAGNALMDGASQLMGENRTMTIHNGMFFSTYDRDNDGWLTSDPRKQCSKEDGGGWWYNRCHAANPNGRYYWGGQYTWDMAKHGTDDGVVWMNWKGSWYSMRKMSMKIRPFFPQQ
#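 Measure: % inhibition scaled between sample-field median and high-control FP; Test system: human fibrin DD(E); Quantity: 2 µM final DD(E) protein; Doses: one dose, 8.3 µM nominal; Schedule: compound with protein 10 min, then 3 h after probe, room temperature; Detection: fluorescence polarization; Medium: Tris buffer with calcium and detergent, pH 7.8.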
# DDE Tn6 FP inh = inhibitors of Tn6 peptide binding to fibrin DD(E), primary screen, biochemical, fluorescence polarization, human fibrin, Tn6 probe | inhibition, % at 8.3 µM | AID 720509, 2013 | hit rate 0.21% among 370,000 | Fibrinogen beta chain (Homo sapiens), P02675 | Fibrin DD(E) TRITC-Tn6 fluorescence polarization displacement;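 active means inhibition above a per-campaign cutoff: mean of compounds within control limits plus 3 SD, cut at about 15% in these data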;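 further: 0% = median of all compound wells on the plate and 100% = blocking peptide control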
# CRFBP-R2 block = antagonists of CRF-BP/CRF-R2 complex, primary screen, cell-based, HEK293, calcium dye fluorescence, uHTS. hit rate 0.59% among 350,000. CRF-induced calcium fluorescence. inhibition, % at 11.8 µM;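 active means inhibition of the ligand-induced calcium signal above about 50% at the single tested concentration, limit read from the data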
# Numbers without * were called inactive; x = no result shown. Shown are actives, neighbours in structure and some others; about 1.4% of the full set was active somewhere.
SMILES,cardiac RTF act,CRFR2-BP ag,Cardiac RTF inh,Tn7 DDE FP,DDE Tn6 FP inh,CRFBP-R2 block
CCOC(=O)C(Sc1nnc(-c2ccncc2)o1)C(C)=O (stereo not given),3,-3,0,-7,-4,94*
CCCP(=O)(CC(=O)N(CC)CC)c1ccccc1 (stereo not given),0,3,-11,-2,-3,58*
c1ccc2cc(Cn3ccc4ccc(-c5ccc6ccn(Cc7ccc8ccccc8c7)c6c5)cc43)ccc2c1,x,x,x,9,6,x
CC(=Cc1cccs1)C(=O)c1ccccc1,x,-2,x,-1,5,27
O=[n+]1c2c(n([O-])c3cc(F)ccc31)CCCC2,-1,2,-1,-4,-13,-1
CC(=O)NC1=NN(C(C)=O)C(C)(c2ccccn2)S1 (stereo not given),-3,7,6,2,1,52*
COC(=O)[C@]12C[C@H](CC(=O)N3CCN(C(=O)C4CC4)CC3)C(=O)N(CCc3ccc(OC)c(OC)c3)C1=C[C@H](C(C)C)O[C@@H]2C1CC1,x,x,x,6,-4,x
COc1cc(NC(=O)N2CCc3nc(Nc4cc(Cl)cc(Cl)c4)ncc3C2)cc(OC)c1OC,x,x,x,-1,1,x
O=C(NCc1ccncc1)c1ccc(Oc2ccccc2)cc1,0,1,-20,-1,-3,8
Cc1ccc(C(=O)NNC(=S)NC(=O)c2ccccc2)cc1,3,138*,-4,-5,-7,-41
Cc1cccc(C(=O)NNC(=S)NC(=O)c2cccs2)c1,-1,154*,-12,-11,-3,-57
Cc1nc2ccc(NS(=O)(=O)c3ccc(C)c(C)c3)cc2s1,6,-3,-22,-1,-6,78*
CCOc1ccccc1N(CC(=O)N1CCOCC1)S(=O)(=O)c1ccc(SC)cc1,-4,109*,-5,-6,2,-28
O=c1[nH][nH]c2c1C(C1CCCCC1)OC(C1CCCCC1)C2 (stereo not given),x,x,x,-3,3,x
Oc1[nH]c2ccccc2c1N=Nc1c(F)c(F)c(Cl)c(F)c1F,5,-1,-6,-16,-3,-5
CC1CCCN(CCCNC(=O)CN2C(=O)CSc3ccc(S(=O)(=O)N4CCOCC4)cc32)C1 (stereo not given),-1,2,-3,8,2,89*
Cc1ccc(-c2nc3ccccc3nc2-c2ccccc2)cc1,-2,3,-6,0,5,-7
COc1ccccc1N1CCN(C(=O)/C=C/c2cccs2)CC1,2,-1,-8,-1,-7,80*
COC(=O)CC(NC(=O)c1ccc(C)cc1)c1ccc2c(c1)OCO2 (stereo not given),-2,-7,4,5,-1,107*
COc1ccc(C(C(=O)NC2CCCC2)N(C(=O)c2ccoc2C)c2cc(C)cc(C)c2)cc1 (stereo not given),0,0,5,5,-4,83*
O=C(Nc1ccc(OCC(F)(F)C(F)F)c(C(F)(F)F)c1)c1ccccc1O,-2,60*,-7,-8,-4,10
CC1(C)Cc2c(sc3[nH]c(=O)n(CC(=O)NCC4CCCO4)c(=O)c23)CO1 (stereo not given),6,1,-6,-5,-3,84*
CC(=O)Nc1ccc(-c2noc(-c3csc([C@@H]4C[C@H](O)[C@@H](CO)O4)n3)n2)cc1,x,x,x,3,-1,x
Cc1c(C(=O)NCc2ccco2)cccc1[N+](=O)[O-],15,2,-16,-3,-8,9
Cc1cc(=O)[nH]c(SCC(=O)Nc2ccc(Br)cc2)c1C#N,-1,67*,-13,-1,4,63*
SMILES,cardiac RTF act,CRFR2-BP ag,Cardiac RTF inh,Tn7 DDE FP,DDE Tn6 FP inh,CRFBP-R2 block
O=C(OCc1cc(=O)n2ccsc2n1)C1(c2ccccc2)CC1,x,0,x,2,0,71*
CCCNC(=O)/C(=C/c1cn(S(=O)(=O)N(C)C)c2ccccc12)NC(=O)c1ccc(OC)cc1,-2,78*,-14,0,2,-167
C#CC[N+](C)(C)CCCCCCCC,-9,275*,8,1,-11,-281
COc1cccc(N2C(N)=NC(N)=NC2(C)C)c1,3,2,-3,-1,1,8
COC(=O)C[C@H]1CC[C@@H]2[C@@H](COc3ccc(NC(=O)c4ccccc4)cc3C(=O)N2C)O1,x,x,x,-6,7,x
C[C@H]1/C=C/CC(=O)N[C@@H](c2ccccc2)[C@@H](C)/C=C/CC(=O)N[C@H]1c1ccccc1,x,x,x,-10,1,x
CCc1ccc2[nH]c(C)c(CN3CCCCCC3)c(=O)c2c1,-4,3,-4,5,-4,13
CCCCCCc1cc2cc(-c3nnc(-c4ccccc4OC)o3)c(=O)oc2cc1O,-1,230*,-11,-13,-2,-302
O=C/C(=C\Nc1ccccn1)c1nc2cc(Cl)ccc2o1,3,-3,-4,-5,-4,80*
Cc1cccc(S(=O)(=O)NC(=O)C2(C)CCN2C(=O)C/C=C/c2ccccc2)c1 (stereo not given),x,x,x,2,6,x
CC(=O)c1ccc(NC(=S)NC(=O)Cc2ccc(Cl)cc2)cc1,-6,75*,-3,-5,10,-59
C=C1CCC[C@]2(C)C[C@H]3OC(=O)C(CNC(C)(CO)CO)[C@H]3CC12 (stereo not given in full),2,0,-3,9,0,86*
CCc1ccc(/C=C2/SC(N3CCOCC3)=NC2=O)cc1,3,1,-5,1,-3,-5
CC(=O)Nc1cccc(C(=O)/C=C/c2ccc(/C=C/C(=O)c3cccc(NC(C)=O)c3)cc2)c1,x,x,x,-1,-3,x
O=S(=O)(c1ccccc1)N1CCCc2nc(-c3ccc(F)cc3)ccc21,x,x,x,2,6,x
COC(=O)CN1CCN(C(c2ccccc2)c2ccccc2)CC1,-3,0,-4,5,2,6
NC(=S)N/N=C/c1ccccc1OC(=O)/C=C/c1ccccc1,-4,-1,3,2,-7,124*
Cc1nc2ccc(S(=O)(=O)CCC(=O)NCc3ccc(Cl)cc3)cc2s1,x,x,x,1,1,x
